Folding enthalpy and Tm data for 37 sequences are collected here from the array DNA melting data of Ke et al. (doi:10.1101/2024.01.08.574731).

Data set [1] is described as follows: folding enthalpy; higher = less favourable; fluorescence melt of hairpins on a sequencing array, two-state fit. The note with it: sodium 0.088 M. The gist of the method: (§1)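 Two-state fits, bootstrapped, provided melting temperature and folding enthalpy from Cy3 fluorescence normalised to pre-quench Cy3 and to control constructs. Library hairpins with annealed Cy3 and quencher oligos were imaged on a sequenced MiSeq flow cell in 50 mM Na-HEPES pH 8.0, 25 mM NaCl, at 2.5 °C intervals up to 60 °C. Four replicates were combined with inverse-variance weighting. A 9.35 °C upward shift was applied to fitted temperatures to match UV melts.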

Data set [2] can be described thus: melting temperature; fluorescence melt of hairpins on a sequencing array, two-state fit, raised by 9.35 °C to match UV melts. The settings on record: sodium 0.088 M. The gist of the method:
as §1

On to GTCGCAGGAAACTGCGGC (.(((((....))))).), for which the folding enthalpy in data set [1] is -32.2 kcal/mol. In addition, the Tm in data set [2] was determined as 64.5 °C.

Take GTCGCCGAAAGGCCAGAC ((((((....)))..))): in data set [1], the folding enthalpy was -13.5 kcal/mol. For the same sequence, in data set [2], the Tm was found to be 40.7 °C.

Turning to GTCGCCGAAAGGCCGAC ((((((....))).))), in data set [1], the folding enthalpy is -18.1 kcal/mol. For the same sequence, the Tm in data set [2] was 60.7 °C.

In the case of GTCGCCGAAAGGCGCGAC ((((((....)))..))), the folding enthalpy in data set [1] was -11.3 kcal/mol. Also, in data set [2], the Tm was determined as 58.4 °C.

Regarding GTCGCCGAAAGGCGGAC ((((((....))).))), the folding enthalpy in data set [1] is -11.2 kcal/mol. Further, the Tm in data set [2] is 58 °C.

As to GTCGCCGAAAGGCGGGAC ((((((....)))..))), in data set [1], the folding enthalpy was -6.81 kcal/mol. The Tm in data set [2] came to 41 °C.

As for GTCGCCGAAAGGCTGGAC ((((((....)))..))), in data set [1], the folding enthalpy is -13.1 kcal/mol. In addition, the Tm in data set [2] worked out at 44 °C.

Consider GTCGCCGGAAACGGTGGC (.(.(((....))).).), for which the folding enthalpy in data set [1] was -25.5 kcal/mol. In addition, the Tm in data set [2] turned out to be 52.2 °C.

On to GTCGCCTCGAAAGAGGAC (((..(((....)))))), for which the folding enthalpy in data set [1] was -9.5 kcal/mol. Further, the Tm in data set [2] is 31.3 °C.

Regarding GTCGCTGGAAACAACGAC ((((.((....)).)))), the folding enthalpy in data set [1] is -38.5 kcal/mol. In data set [2], the Tm is 47.1 °C.

As to GTCGCTGGAAACAGCGGC (.(((((....))))).), the folding enthalpy in data set [1] is -23.4 kcal/mol. For the same sequence, in data set [2], the Tm was 65.6 °C.

Turning to GTCGGAGGAAACTCCGGC (.(((((....))))).), the folding enthalpy in data set [1] was -30.5 kcal/mol. For the same sequence, the Tm in data set [2] came to 58.5 °C.

For the sequence GTCGGAGGAAACTTCGGC (.((.((....)).)).), the folding enthalpy in data set [1] was -24.3 kcal/mol. Also, in data set [2], the Tm was found to be 38.4 °C.

With GTCGGCGAAAGCCAGAC ((((((....))).))), the folding enthalpy in data set [1] was -16.4 kcal/mol. For the same sequence, the Tm in data set [2] worked out at 59.4 °C.

With GTCGGCGAAAGCCATGAC ((((((....)))..))), the folding enthalpy in data set [1] is -13.9 kcal/mol. In addition, the Tm in data set [2] was determined as 42.4 °C.

On to GTCGGCGAAAGCCGGGAC ((((((....)))..))), for which the folding enthalpy in data set [1] was -8.08 kcal/mol. In data set [2], the Tm came to 44.1 °C.

For GTCGGCGAAAGCCTAGAC ((((((....)))..))), in data set [1], the folding enthalpy was -18.1 kcal/mol. Besides, the Tm in data set [2] came out at 47.1 °C.

As for GTCGGCGAAAGCCTGAC ((((((....))).))), the folding enthalpy in data set [1] was -15.6 kcal/mol. The Tm in data set [2] was 56.9 °C.

For the sequence GTCGGCGGAAACGTCGGC (.((.((....)).)).), the folding enthalpy in data set [1] was -35.5 kcal/mol. Also, in data set [2], the Tm was determined as 54 °C.

For GTCGGGGGAAACCCCAAC ((.((((....)))).)), in data set [1], the folding enthalpy was -16.1 kcal/mol. For the same sequence, the Tm in data set [2] is 38.5 °C.

GTCGGGGGAAACCTCGGC (.((.((....)).)).): the folding enthalpy in data set [1] is -35.4 kcal/mol. The Tm in data set [2] was 44.9 °C.

As to GTCGGTCGAAAGACTGAC (((.(((....))).))), the folding enthalpy in data set [1] was -38.1 kcal/mol. The Tm in data set [2] was 61.2 °C.

GTCGGTGGAAACGCTGAC (((.(.(....).).))): the folding enthalpy in data set [1] is -20 kcal/mol. The Tm in data set [2] came to 42.6 °C.

For the sequence GTCGGTGGAAACGTCGAC ((((..(....)..)))), the folding enthalpy in data set [1] is -19.7 kcal/mol. In addition, the Tm in data set [2] came to 45.3 °C.

With GTCGTACGAAAGTAGGAC (((.(((....))).))), the folding enthalpy in data set [1] is -39.7 kcal/mol. Further, the Tm in data set [2] stood at 53.7 °C.

With GTCGTAGGAAACTACGAC (((((((....))))))), in data set [1], the folding enthalpy was -43.6 kcal/mol. Besides, the Tm in data set [2] amounted to 63.3 °C.

GTCGTAGGAAACTACGGC (.(((((....))))).): the folding enthalpy in data set [1] is -36.3 kcal/mol. In addition, the Tm in data set [2] was determined as 52.8 °C.

For the sequence GTCGTCACGAAAGTGGAC (((..(((....)))))), the folding enthalpy in data set [1] is -13.3 kcal/mol. Also, in data set [2], the Tm was 37.5 °C.

For GTCGTCCGAAAGGAGGAC (((.(((....))).))), in data set [1], the folding enthalpy is -40.2 kcal/mol. In addition, the Tm in data set [2] stood at 62 °C.

With GTCGTCGAAAGACGTGAC ((((((....)))..))), the folding enthalpy in data set [1] was -10.8 kcal/mol. For the same sequence, in data set [2], the Tm worked out at 39.6 °C.

With GTCGTCGGAAACAACGAC (((((.(....).))))), the folding enthalpy in data set [1] is -38 kcal/mol. In data set [2], the Tm came out at 48.3 °C.

As to GTCGTCGGAAACGGCGAC ((((.((....)).)))), in data set [1], the folding enthalpy was -41.9 kcal/mol. Moreover, in data set [2], the Tm was found to be 62.3 °C.

With GTCGTGCGAAAGCATGAC (((.(((....))).))), in data set [1], the folding enthalpy is -34.8 kcal/mol. Besides, the Tm in data set [2] was found to be 66.3 °C.

As to GTCGTGGGAAACCACGGC (.(((((....))))).), the folding enthalpy in data set [1] was -40.4 kcal/mol. For the same sequence, the Tm in data set [2] is 59.9 °C.

On to GTCGTGGGAAACCGCGAC ((((.((....)).)))), for which the folding enthalpy in data set [1] is -48.7 kcal/mol. Further, the Tm in data set [2] is 60.8 °C.

For GTCGTTCGAAAGAAGAC (((.(((....)))))), the folding enthalpy in data set [1] was -21.2 kcal/mol. Moreover, in data set [2], the Tm came out at 35.6 °C.

As to GTCTAACGAAAGTTCGAC (((.(((....))).))), in data set [1], the folding enthalpy is -28.3 kcal/mol. Further, in data set [2], the Tm was found to be 43.2 °C.
